Data reported in publication PMC6872935 (Nature materials, 2019).

What was measured:
[1] = TEM and DLS of nanoparticle formation; format: physicochemical; conditions: 250 μM GSH + 0.5 nmol U-1 furin, 12 h, furin buffer
How it was run: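 25 μM test compound was incubated 12 h in furin buffer with 250 μM GSH and 0.5 nmol U⁻¹ furin. The resulting particles were examined by TEM, and their size distribution was measured by DLS.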

furin = furin (Homo sapiens, UniProt P09958); assay: Furin-controlled condensation in solution followed by HPLC; format: biochemical; conditions: 25 μM, 250 μM GSH + 0.5 nmol U-1 furin, 12 h, 37 °C
Chain of furin (P09958 108-595 limits assumed): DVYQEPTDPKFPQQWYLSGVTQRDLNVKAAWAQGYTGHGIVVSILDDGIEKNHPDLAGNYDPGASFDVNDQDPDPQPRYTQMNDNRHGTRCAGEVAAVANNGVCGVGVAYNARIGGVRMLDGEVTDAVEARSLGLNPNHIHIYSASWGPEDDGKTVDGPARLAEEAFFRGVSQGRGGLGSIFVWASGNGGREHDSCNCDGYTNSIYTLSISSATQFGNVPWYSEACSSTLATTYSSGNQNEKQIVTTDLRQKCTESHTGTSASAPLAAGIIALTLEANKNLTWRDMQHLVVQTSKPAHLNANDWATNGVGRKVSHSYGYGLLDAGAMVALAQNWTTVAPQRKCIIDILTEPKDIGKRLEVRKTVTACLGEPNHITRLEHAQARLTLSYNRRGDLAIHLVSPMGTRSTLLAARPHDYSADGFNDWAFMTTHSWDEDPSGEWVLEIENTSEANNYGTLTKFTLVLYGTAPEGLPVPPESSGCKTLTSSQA
How it was run: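 25 μM test compound was incubated with 250 μM GSH at 37 °C, pH 7.4. Reduction alone ran 2 h; with 0.5 nmol U⁻¹ furin added, incubation ran 12 h. Reduced, cleaved and condensed products were followed by HPLC. Conversion to dimer was tracked as a function of time.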

[2] = tested on: DNA methyltransferase (DNMT); assay: DNMT activity/inhibition assay kit on nuclear extracts of treated cells; format: cell-based, human; conditions: HCT116 cells, 500 μM for 3 h, measured 48 h later, n=3
How it was run: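 5×10⁶ HCT116 cells were incubated 3 h at 37 °C with or without 500 μM test compound, washed three times and cultured in fresh McCoy's 5A. After 48 h, nuclear proteins were extracted with a kit and quantified by Bradford assay. DNMT activity was measured with an activity/inhibition kit using 8 μg nuclear protein per well.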

HCT116 cells [3] = assay: CEST MRI of incubated cells; format: cell-based, human; conditions: 500 μM, 3 h; for CEST signal, fold less compared to Olsa-RVRR: after subtracting values of non-treated cells; for OlsaCEST signal, fold larger compared to free olsalazine: in vitro
HCT116 cells [4] = assay: 3D-SIM super-resolution fluorescence imaging of cells; format: cell-based, human; conditions: 8 μM, 3 h
How it was run: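 Cells were exposed for 3 h to 8 μM test compound or free Alexa 488, PBS-washed, fixed 10 min in 4% paraformaldehyde and mounted in DAPI-containing medium. Super-resolution images were acquired with simultaneous 405 nm (DAPI) and 488 nm (Alexa 488) excitation. Experiments were repeated three times.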

HCT116 and LoVo tumors = assay: 3D-SIM imaging of resected tumors; format: in vivo, NU/J nude mouse; conditions: 50 nmol i.v., tumors resected at 2 h post-injection
How it was run: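 Female NU/J nude mice, 6-8 weeks old, carried s.c. xenografts of 1×10⁶ HCT116 and 1×10⁶ LoVo cells. Each received 50 nmol of test compound or free Alexa 488 i.v.; tumors were resected at 2 h. Tissue was formalin-fixed overnight, cryoprotected overnight in 30% w/v sucrose at 4 °C, OCT-embedded, cut at 10 μm and DAPI-mounted. Imaging used 405/488 nm excitation.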

LoVo cells = assay: 3D-SIM super-resolution fluorescence imaging of cells; format: cell-based, human; conditions: 8 μM, 3 h
How it was run: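 Cells were incubated 3 h with 8 μM Alexa-conjugated test probe or free Alexa 488 dye, then washed three times with PBS. They were fixed in 4% paraformaldehyde for 10 min, washed again and mounted with DAPI-containing medium. 3D-SIM used 405 nm (DAPI) and 488 nm (Alexa 488) excitation. Experiments were repeated three times.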

[5] = In vitro CEST MRI of solutions; format: physicochemical; conditions: 11.7 T, 37 °C
How it was run: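 Compound (0.625–10 mM) was dissolved in 10 mM PBS and titrated with 3 M HCl/NaOH to pH 5.0–8.0. Samples in 1 mm capillaries were held at 37 °C at 11.7 T. RARE CEST used TR/TE 6,000/5 ms, B₁ 3.6 μT, and offsets −12 to 12 ppm in 0.3 ppm steps. B₀ was WASSR-corrected. MTR_asym was computed from ±Δω signals over S₀; exchange rate came from QUESP across saturation powers.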

HCT116 cells [6] = assay: Cell viability, acridine orange/propidium iodide counting; format: cell-based, human; conditions: 48 h incubation
[7] = Ex vivo CEST MRI of organs; format: in vivo, NU/J nude mice; conditions: 0.2 mmol/kg i.v.; 2 h p.i. for Olsa-RVRR, 0.5 h p.i. for olsalazine; n=4 mice
How it was run: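 Female nude mice carried s.c. HCT116 (left flank) and LoVo (right flank) xenografts of 100-200 mm³. They received 0.2 mmol/kg test compound i.v. in PBS with 1% DMSO and were killed at 2 h or 30 min. Major organs were placed in PBS in a sealed well plate for CEST imaging. Signal was computed as MTR_asym, expressed relative to muscle; mean±SD, n=4.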

[8] = Mouse body weight during treatment; format: in vivo, NU/J nude mice; conditions: 0.1 mmol/kg i.v., Q3D×8, n=4 mice
How it was run: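 Female NU/J nude mice, 6-8 weeks old, carried s.c. xenografts of 1×10⁶ HCT116 (left flank) and 1×10⁶ LoVo (right flank) cells. Repeated i.v. dosing (QD3×8) began after tumor cell injection, with a PBS control group. Body weight was recorded over time and reported as mean±SD, n=4 mice.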

HCT116 tumor [9] = assay: In vivo CEST MRI of tumor xenograft; design: species or system NU/J nude mice; conditions: 0.2 mmol/kg i.v.; no significant difference between HCT116 and LoVo tumors
How it was run: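 Female NU/J nude mice bore s.c. HCT116 (left flank) and LoVo (right flank) xenografts, 1×10⁶ cells each. At 100–200 mm³, mice received i.v. 0.2 mmol/kg test compound or parent drug in PBS with 1% DMSO. Serial CEST MRI over 24 h at 11.7 T used RARE, TR/TE 5,000/3.7 ms, B₁ 3.6 μT, t_sat 4 s, and offsets ±7.4–12.6 ppm. The 0 h MTR_asym was subtracted; n=4 mice.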

LoVo tumor = assay: Anti-tumor treatment response; format: in vivo, NU/J nude mice; conditions: 0.1 mmol/kg i.v., Q3D×8, n=4 mice
How it was run: (§1)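 At 50–100 mm³, mice were randomised into three groups (n=4). Groups received i.v. 0.1 mmol/kg test compound, parent drug or PBS, all in 1% DMSO, every 3 days (Q3D×8). Caliper volume = (smallest dimension)² × largest × 0.5. Day-33 volumes were expressed relative to PBS.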

HCT116 tumor [10] = assay: Anti-tumor treatment response; format: in vivo, NU/J nude mice; conditions: 0.1 mmol/kg i.v., Q3D×8, n=4 mice
How it was run: as §1

Compound: RKRCRV [CTR1]
- nanoparticle formation with GSH and furin (TEM) [1]: no nanoparticles were formed
- furin cleavage of the reduced compound (furin): could not be further cleaved
- DNMT inhibition [2]: no significant DNMT inhibition
- CEST signal, fold less compared to Olsa-RVRR (HCT116 cells [3]): 4.4 fold
- OlsaCEST signal, fold larger compared to free olsalazine (HCT116 cells [3]): 2.8 fold

Compound: Ac-Arg-Val-Arg-Arg-Cys(StBu)-Lys(Alexa 488)-2-cyanobenzothiazole [Alexa-RVRR]
- intracellular green fluorescence (3D-SIM) (HCT116 cells [4]): clustering of green fluorescent nanoparticles
- green fluorescent nanoparticles in tumors (3D-SIM) (HCT116 and LoVo tumors): much higher quantity of green fluorescent nanoparticles
- intracellular green fluorescence (3D-SIM) (LoVo cells): much less

Compound: O=C(O)c1cc(/N=N/c2ccc(O)c(C(=O)O)c2)ccc1O [olsalazine]
- CEST peak offset from the water proton signal ([5]; 10 mM in PBS): ~ 9.8 ppm
- proton exchange rate (kex) ([5]; 10 mM, pH 7.4, QUESP method): 697 Hz
- dose to obtain a toxic effect comparable to Olsa-RVRR at 125 μM (HCT116 cells [6]): 2.5 mM
- fold dose increase needed versus Olsa-RVRR for comparable toxic effect (HCT116 cells [6]): 20 fold
- organ distribution of OlsaCEST signal ex vivo [7]: both tumor sites showed comparable CEST signals
- body weight [8]: did not show any significant differences in body weight
- maximum OlsaCEST intensity in tumors at 0.5 h p.i. (HCT116 tumor [9]): ~ 1.8%
- average tumor volume at day 33 compared to PBS control group set at 100% (LoVo tumor): 86%
- DNMT inhibition [2]: no significant DNMT inhibition
- average tumor volume at day 33 compared to PBS control group set at 100% (HCT116 tumor [10]): ~ 88%
- OlsaCEST signal versus non-incubated cells (HCT116 cells [3]; p>0.05): no significant difference between free olsalazine-incubated cells and non-incubated cells

Compound: Ac-Arg-Val-Arg-Arg-Cys(StBu)-Lys(olsalazine) [CTR2]
- nanoparticle formation with GSH and furin (TEM) [1]: no nanoparticles were formed
- furin cleavage of the reduced compound (furin): cleaved to cleaved CTR2 without condensation
- DNMT inhibition [2]: no significant DNMT inhibition
- CEST signal, fold less compared to Olsa-RVRR (HCT116 cells [3]): 5.2 fold
- OlsaCEST signal, fold larger compared to free olsalazine (HCT116 cells [3]): 2.3 fold
